# Screening data (PubChem BioAssay)
# In the library only some 3.5% were active in any assay of this set; here they are far more common.
# MrgX1 allo act: allosterically activates human MrgX1 receptor signaling | MrgX1-HEK293, Fluo-4 calcium flux, FDSS; hits give high values | Q96LB2 | actives 0.63% (n = 310,000) | B-score at 10 µM;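 active means plate-corrected calcium response at least 3 library SD above typical, normal starting fluorescence, not activating the receptor alone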;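 further: compound read alongside a low EC10 to EC30 dose of BAM8-22 agonist; peak minus trough fluorescence over baseline measured at the second addition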
# Target sequence (Q96LB2 whole entry, looked up): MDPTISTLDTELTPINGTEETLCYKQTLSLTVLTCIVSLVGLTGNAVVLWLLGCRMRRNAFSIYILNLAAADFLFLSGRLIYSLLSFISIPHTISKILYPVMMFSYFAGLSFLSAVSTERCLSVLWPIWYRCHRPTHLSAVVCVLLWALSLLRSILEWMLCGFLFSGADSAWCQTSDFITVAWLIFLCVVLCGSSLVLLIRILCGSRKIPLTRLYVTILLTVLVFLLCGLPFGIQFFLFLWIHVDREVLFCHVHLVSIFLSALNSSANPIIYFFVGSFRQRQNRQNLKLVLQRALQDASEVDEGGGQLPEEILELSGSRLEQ
# MrgX1 antagonist: human MrgX1 receptor antagonism, primary screen; Q96LB2; MRGX1-HEK293 calcium flux, Fluo-4, BAM8-22 antagonism; hits give low values; B-score at 10 µM; actives 1.3% (n = 310,000); AID 588676;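 active means calcium-response B-score plate-corrected more than 3 library SD below zero, starting fluorescence within 5 deviations, no agonist response on first addition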;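 further: peak minus trough fluorescence over baseline after final BAM8-22 challenge near maximal dose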
# MrgX1 ag: human MrgX1 receptor agonism, primary screen | Q96LB2 | MrgX1-HEK293 cells, Fluo-4 calcium fluorescence, agonist mode; hits give high values | B-score at 10 µM | actives 0.44% (n = 310,000);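 active means calcium response B-score plate-corrected fluorescence ratio at least 3 library SD, with starting fluorescence B-score inside 5 SD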
#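 Assay system: stable human MrgX1 HEK293 cell line. Quantity: 15,000 cells per well. Schedule: cells plated overnight, dye loaded 0.5 h 37 °C, 0.5 h room temperature. Detection: Fluo-4 NW calcium-flux fluorescence, kinetic read. Read-out basis: peak-minus-minimum fluorescence over baseline, converted to B scores. Control set: positive and negative control wells on each plate.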
# RGS4 pot: potentiators or activators of RGS4; AID 463111; B-score at 10 µM; HEK293 M3R/inducible RGS4, carbachol calcium flux Fluo4; hits give low values; actives 0.92% (n = 310,000);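 active means B-score of the integrated calcium signal more than 4 SD below the library mean, with starting fluorescence not abnormally high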;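 further: negative B-score means reduced calcium response which marks RGS4 activation or potentiation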
#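 Assay system: HEK293 FlpIn-TREx cells, stable M3R, doxycycline-inducible RGS4 / Probe or stimulus: carbachol, ECmax concentration / Times: overnight RGS4 induction, 30 min dye load 37 °C, 20 min compound RT / Signal: kinetic calcium fluorescence imaging with Fluo4-AM dye, 2 µM / Measure: Agonist-evoked peak-minus-minimum fluorescence over baseline, integrated ratio, B score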
# RGS4 block: human RGS4 inhibition | P49798 | actives 0.45% (n = 310,000) | AID 463165 | B-score at 10 µM | HEK293 M3R/RGS4 inducible, Fluo-4 calcium flux; hits give high values; triggered by carbachol at its EC20;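 active means B-score, a plate-corrected calcium signal, over three deviations above library mean, with baseline fluorescence within five deviations of library mean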;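 further: RGS4 expression induced by doxycycline in cells with stable M3 receptor; B-score is computed from the integrated fluorescence ratio over baseline after carbachol; higher B-score means a larger calcium signal and so more RGS4 inhibition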
# Target sequence (P49798 whole entry, looked up): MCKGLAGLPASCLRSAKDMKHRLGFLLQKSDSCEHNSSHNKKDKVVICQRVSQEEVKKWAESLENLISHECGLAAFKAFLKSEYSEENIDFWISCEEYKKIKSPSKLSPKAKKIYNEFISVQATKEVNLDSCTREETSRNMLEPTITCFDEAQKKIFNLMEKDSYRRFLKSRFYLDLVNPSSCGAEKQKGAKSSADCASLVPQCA
# MrgX1 ant reconf: reconfirmed antagonist of human MrgX1 receptor signaling | shares compounds with MrgX1 antagonist | MrgX1-HEK293, BAM8-22 calcium flux, Fluo-4; hits give low values | remaining BAM8-22 calcium response % of control (hits give low values), % at 10 µM | actives 19% (n = 2,300) | AID 602420;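 active means remaining agonist calcium response no higher than 100% minus 3 SD of agonist-only control wells, with starting fluorescence near control levels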;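 further: agonist BAM8-22 given at a near maximal EC90 to ECmax level; peak minus minimum fluorescence divided by baseline after agonist addition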
# HEK293 Ca flux: activity in parental HEK293 cells lacking MrgX1; shares compounds with MrgX1 antagonist; Fluo-4 calcium fluorescence, FDSS; fluorescence ratio F(max-min)/F0 at 10 µM; actives 2% (n = 4,000);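 active means duplicate-averaged calcium fluorescence ratio at least three times the standard deviation of buffer wells, a nonspecific response in parental cells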
# HEK293 Ca counter: activity in parental HEK293 cells without MrgX1 | shares compounds with MrgX1 antagonist | parental HEK293 calcium flux, Fluo-4 fluorescence ratio; hits give high values | fluorescence ratio F(max-min)/F0 at 10 µM | actives 0.4% (n = 4,000) | AID 624114;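 active means calcium fluorescence ratio, averaged over duplicates, at least 3 SD of the buffer-well ratio, meaning a nonspecific response in receptor-free cells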;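 further: untransfected parental HEK293 lacking MrgX1 used as counterscreen for MrgX1 allosteric activators; fluorescence change taken during the second addition on a kinetic imager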
# HEK293 Ca cntr2: MrgX1 activator counter-screen hit in parental HEK293 cells. shares compounds with MrgX1 antagonist. Fluo-4 calcium fluorescence (FDSS); hits give high values. fluorescence ratio F(max-min)/F0 at 10 µM. actives 8.7% (n = 4,000). AID 624115;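 active means calcium fluorescence ratio at least three times the spread of buffer wells, meaning a non-specific response in parental cells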
# Numbers without * were called inactive; i = inactive; / = not tested or not shown.
SMILES,MrgX1 allo act,MrgX1 antagonist,MrgX1 ag,RGS4 pot,RGS4 block,MrgX1 ant reconf,HEK293 Ca flux,HEK293 Ca counter,HEK293 Ca cntr2
COc1ccc(-c2nc(/C=C3\C(C)=Nc4ccccc43)c(O)o2)cc1,i,-4.8*,i,i,i,59%*,i,i,i
Nc1nc(Cl)cc(Nc2ccccc2Cl)n1,i,i,i,i,i,/,/,/,/
Cn1c(C(=O)N2CCc3ccccc3C2)cc2c(=O)n3ccccc3nc21,i,-5.8*,i,i,i,i,i,i,i
CCn1c(=O)[nH]c2cc(C(=O)Nc3cc(C)cc(C)c3)ccc2c1=O,i,-5.1*,i,i,i,82%*,i,i,i
S=C(NCc1ccncc1)Nc1ccc(Br)cc1Cl,i,-6.3*,i,i,i,68%*,i,i,i
COc1cc(NC(=O)c2cccs2)c(C(=O)OCC(=O)NC(=O)NC(C)(C)C)cc1OC,i,-4.6*,i,i,i,81%*,i,i,i
COc1cc(CNn2cn[nH]c2=S)ccc1OCC(=O)NC(C)(C)C,i,-4.6*,i,i,i,i,i,i,i
Cc1c(C(c2ccc(C(=O)O)cc2)c2c(C)n(C)n(-c3ccccc3)c2=O)c(=O)n(-c2ccccc2)n1C,i,i,i,i,i,/,/,/,/
COc1ccccc1NCC(O)Cn1c2ccccc2c2ccccc21 (stereo not drawn),i,i,i,i,i,/,/,/,/
O=c1cc(Cc2ccccc2)[nH]c(=S)[nH]1,i,-5*,i,i,i,i,i,i,i
Cc1cccc(N2CCN(C(=O)Cc3ccccc3[N+](=O)[O-])CC2)c1C,i,i,i,i,i,/,/,/,/
COc1ccc(C(=O)NCC(=O)OCC(=O)Nc2sccc2C#N)cc1OC,i,-4.6*,i,i,i,i,i,i,i
Cc1ccc(C(=O)Nc2cccc(C(F)(F)F)c2)cc1NC(=O)c1csc(-c2ccncc2)n1,i,i,i,i,i,/,/,/,/
COc1ccc(-n2c(-c3ccc(Cl)cc3)c[n+]3c2CCc2ccccc2-3)cc1,i,i,i,i,i,/,/,/,/
CCN(CC)S(=O)(=O)c1ccc(C(C)NC(=O)Cc2c[nH]c3ccccc23)cc1 (stereo not drawn),i,i,i,i,i,/,/,/,/
Nc1cc(Cl)ccc1Oc1ccc2ccccc2c1,i,i,i,i,i,/,/,/,/
O=C(Nc1ccccc1N1CCOCC1)c1cc2ccccc2o1,i,i,i,i,i,/,/,/,/
Cc1cccc(-n2nnc(C(=O)NCc3ccccc3)c2N)c1,i,-8.4*,i,i,i,i,i,i,i
Oc1c(Cl)cc(Cl)cc1/C=C/c1ccc2cccc(O)c2n1,i,-7.7*,i,i,i,i,i,i,i
Cn1cnnc1SCCC(=O)Nc1ccc(Cl)cc1,i,-5.8*,i,i,i,i,i,i,i
CCCNC(=O)c1nc(C)n(-c2cc(Cl)cc(Cl)c2)n1,i,i,i,i,i,/,/,/,/
Cc1ccc(-c2cc(C(=O)N3CCN(c4ncccn4)CC3)c3ccccc3n2)cc1,i,i,i,i,i,/,/,/,/
